ARFGAP1 inh = rat ARFGAP1 inhibition; Arfgap1-stimulated ARF1 GTP hydrolysis, GDP FP detection; 360,000 tested, 0.26% active; inhibition, % at 16.5 µM;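 active = inhibition above a per-plate limit, mean inhibition of low control wells plus 3 SD, cut at about 25% in these data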;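 note: 0% = DMSO wells with enzyme and 100% = wells lacking Arfgap1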
Target sequence (Q62848 1-136 limits assumed): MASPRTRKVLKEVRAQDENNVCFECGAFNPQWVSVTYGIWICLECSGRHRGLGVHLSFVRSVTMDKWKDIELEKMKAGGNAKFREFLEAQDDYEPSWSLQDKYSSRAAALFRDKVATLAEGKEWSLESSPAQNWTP
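Material: rat Arfgap1 catalytic domain, aa 1-136; also added: human ARF1(Δ1-17)-GTP substrate; compound dosing: one concentration, 16.5 µM, DMSO 1.26%; incubation: GTP hydrolysis reaction 2 h at 25 °C; measured by: Tracer-displacement fluorescence polarization with EDTA stop, 620/688 nm; evaluation: % inhibition from polarization; repeats: one replicate per compound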
Rtt109 HAT inh = C. albicans Rtt109 histone acetyltransferase inhibition; Q5AAJ8; purified Rtt109/Vps75, ThioGlo CoA-SH fluorescence, 4 h; inhibition, % at 34.9 µM; 330,000 tested, 0.16% active; AID 540336;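 active = inhibition of at least 50% in every replicate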
ASAP1 GAP inh = inhibitors of human ASAP1 ArfGAP activity; inhibition, % at 16.5 µM; AID 624377; Q9ULH1; ASAP1-stimulated ARF1 GTP hydrolysis, GDP FP detection; 360,000 tested, 0.19% active; in the data active = inhibition above about 25%;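 note: 0% = vehicle with enzyme and substrate and 100% = no enzyme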
Target sequence (Q9ULH1 325-724 limits assumed): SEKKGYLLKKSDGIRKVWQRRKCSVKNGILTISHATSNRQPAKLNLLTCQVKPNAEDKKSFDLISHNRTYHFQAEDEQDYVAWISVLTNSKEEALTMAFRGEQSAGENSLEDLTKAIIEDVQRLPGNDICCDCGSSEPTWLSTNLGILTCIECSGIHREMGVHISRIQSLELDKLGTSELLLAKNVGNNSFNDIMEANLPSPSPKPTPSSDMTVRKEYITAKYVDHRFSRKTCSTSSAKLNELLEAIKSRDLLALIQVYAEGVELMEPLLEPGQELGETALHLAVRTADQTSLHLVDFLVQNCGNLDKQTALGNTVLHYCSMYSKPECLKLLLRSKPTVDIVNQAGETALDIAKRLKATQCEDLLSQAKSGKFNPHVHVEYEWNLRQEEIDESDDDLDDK
Efflux pump inh = inhibitors of Candida antifungal efflux pumps expressed in yeast; AID 485275; 330,000 tested, 0.44% active; inhibition, % at 10 µM; S. cerevisiae Candida pump triplex, Nile Red efflux;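 active = plate passing quality check with inhibition over a set limit, or well fluorescence over plate mean plus 4 SD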;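 note: Nile Red retained in pooled yeast measured as flow cytometry median fluorescence; 0% = buffer negative control and 100% = Enniatin B positive control; higher means more Nile Red kept so more efflux inhibition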
FGF22 binding-1 = binders of recombinant human FGF22 by thermal shift | activity (Tm shift, normalised), % at 9.99 µM | AID 651658 | 340,000 tested, 1.5% active | SYPRO orange fluorescence; percent of sucrose octasulfate shift, DMSO zero;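 active = mean Tm shift, scaled 0 neutral to 100 positive control, at about 1.3% or above, every replicate too, limit read from the data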
FGF22 binding-2 = binds human FGF22 shifting its melting temperature; thermal shift activity, °C (ΔTm) at 38 µM; shares compounds with FGF22 binding-1; AID 720646; recombinant FGF22 thermal shift, SYPRO orange fluorescence; 1,000 tested, 2% active;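 active = fitted rise in melting shift crosses a set limit at or below the top valid dose tested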
FGF22 TSA DP = binds human FGF22 shifting its melting temperature. shares compounds with FGF22 binding-1. Thermal shift assay, SYPRO orange, melting temperature shift. Tm shift (activity), % at 38 µM. 50 tested, under 10 active. AID 743017;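 active = compounds whose fitted dose curve of melting temperature shift rises past a set threshold within the tested doses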
TSA no protein = counter-screen for FGF22 binders: compound-only thermal shift, no protein; shares compounds with FGF22 binding-1; compound-only SYPRO orange thermal shift counter-screen; AC50, µM (doses to about 38 µM); 1,000 tested, 2% active; AID 743019;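 active = rising signal whose fitted curve reaches the 0.54 level within the top valid dose, showing a melting point, actives reach about 13 µM in these data; inactive = the rest, including activity in the opposite direction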; note: value is where the raw curve crosses a fixed level and not half-maximal
Active calls of the source: *; i = inactive; ? = inconclusive; . = no result given; [ ] = another dose, or the depositor's remark. In the library only some 1.9% were active in any assay of this set; here they are far more common.

SMILES	ARFGAP1 inh	Rtt109 HAT inh	ASAP1 GAP inh	Efflux pump inh	FGF22 binding-1	FGF22 binding-2	TSA no protein	others
CS(=O)(=O)N1CC2(C1)[C@@H](c1ccccc1)[C@@H](CO)N2Cc1ccc(F)cc1	.	.	.	.	1.9*	0.087[42 µM]	i
N#CC(=Cc1ccncc1)c1ccccc1	11	2	11	.	0	.	.
C[C@H](NC(=O)C[C@@H]1CC[C@@H]2[C@H](COC[C@@H](O)CN2C(=O)Nc2cccc(Cl)c2)O1)c1ccccc1	.	.	.	.	1.5*	-0.005	i
CC(=O)N1[C@H](CO)[C@@H](c2ccccc2)C12CN(C(=O)Cc1ccccc1)C2	.	.	.	.	1.6*	-0.025	i
COc1ccc(-n2nc(C(=O)NCC(=O)NC3CCCC(C)C3C)c3ccccc3c2=O)c(OC)c1 (stereo unspecified)	9	4	-7	0	1	.	.
CCOc1ccc(C(NC(=O)CC)c2c(O)ccc3ccccc23)cc1 (stereo unspecified)	1	3	7	0	0	.	.
O=C(Cn1cc(COc2ccc(Br)cc2[N+](=O)[O-])nn1)c1ccc(O)cc1	-5	-2	-2	.	1.7*	-0.002	i
CC(=O)NCCCNc1ccc([N+](=O)[O-])cc1	4	-1	6	0	.	.	.
COc1cccc2sc(NNC(=O)C3COc4ccccc4O3)nc12 (stereo unspecified)	4	.	0	0	17*	0.22	i
C[C@@H]1CN([C@H](C)CO)S(=O)(=O)c2ccc(C3=CCCCC3)cc2O[C@H]1CN(C)C(=O)CN(C)C	.	.	.	.	1.2*	0.22[42 µM]	i
O=C([C@H]1N[C@H]2c3ccc(C4=CCCC4)c(=O)n3C[C@H]2[C@@H]1CO)N1CCc2ccccc2C1	.	.	.	.	0	.	.
COc1ccccc1NC(=O)NCCN1CCN(C(=O)Nc2ccccc2OC)CC1	-7	21	-1	0	0	.	.
Cc1noc(NS(=O)(=O)c2ccc(NC(=O)c3cccc(S(=O)(=O)N(C)c4ccccc4)c3)cc2)c1C	10	-2	-8	.	1.6*	-0.17	i
CCNC(=O)C[C@@H]1CC[C@H]2[C@H](COc3ccc(NC(=O)Nc4ccc(Cl)cc4)cc3C(=O)N2C)O1	.	.	.	.	1.2*	-0.09	i	FGF22 TSA DP=0
CCCn1nc(NS(=O)(=O)c2ccccc2)c2cc3ccccc3nc21	10	0	8	0	.	.	.
Cc1ccc(NC(=O)CN2C(=O)N/C(=C/c3cccn3-c3ccc(C(=O)O)cc3)C2=O)cc1	-9	14	-14	0	.	.	.
COc1cccc(NC(=O)OCCN2CCN(Cc3ccccc3)CCC2=O)c1	-3	3	3	0	1.5*	0.16	i
O=[N+]([O-])c1ccc2nc(-c3ccccc3)[nH]c2c1	13	1	9	0	1.7*	-0.04	i
Cn1cc[nH]c1=S	-1	1	5	.	0	.	.
O=C(COc1ccc(F)cc1Br)N1CCN(S(=O)(=O)/C=C/c2ccccc2)CC1	-2	3	1	0	0	.	.
CC(=O)Nc1cccc(C(=O)N2CCC(n3nccc3NC(=O)CC(C)C)CC2)c1	11	-4	1	0	1.5*	0.01	i
Cc1nc2ccccc2c(=O)n1/N=C/c1ccccc1OC(F)F	-4	-4	-8	0	0	.	.
CN1/C(=C\C(=O)c2cccc([N+](=O)[O-])c2)Sc2ccccc21	-5	0	1	0	2.2*	0.013	i
COc1ccc(C(CC(=O)O)NS(=O)(=O)c2ccc(C)cc2)cc1OC (stereo unspecified)	-1	-1	-6	0	.	.	.
COc1ccc(NS(=O)(=O)c2cc(N=Nc3c(O)[nH]c(=O)[nH]c3=O)ccc2Cl)cc1	5	7	-11	0	1.4*	-0.08	i
SMILES	ARFGAP1 inh	Rtt109 HAT inh	ASAP1 GAP inh	Efflux pump inh	FGF22 binding-1	FGF22 binding-2	TSA no protein	others
O=C1C(Cl)=C(NS(=O)(=O)c2ccc([N+](=O)[O-])cc2)C(=O)c2ccccc21	-6	?	5	0	1.9*	0.13	i
O=C(Cn1cncn1)NCc1ccccc1Br	1	-13	-3	0	.	.	.
O=C(Cn1c2ccc(F)cc2c2nc3n(c(=O)c21)CCS3)NC1CCCC1	-4	-8	3	0	0	.	.
Cc1nn(-c2ccccc2)c(C)c1/C=N/NC(=O)c1cc(-c2cccs2)[nH]n1	10	10	14	0	1.6*	-0.17	i
Cn1ccnc1SCC(=O)c1c[nH]c2ccccc12	7	-3	-16	0	0	.	.
Cc1ccc2nc(-c3cccnc3SCC(=O)N3c4ccccc4CC3C)[nH]c2c1 (stereo unspecified)	-3	-4	-8	0	0	.	.
CCCCNC(=O)C1(C)CCCCN1C(=O)c1cccc(OC(F)(F)F)c1 (stereo unspecified)	1	.	1	.	0	.	.
O=C(CCCn1ncn2c(cc3occc32)c1=O)NCc1cccc(Cl)c1	5	7	5	0	0	.	.
CCOC(=O)[C@@H]1[C@H]2COc3cc(OC)ccc3[C@H]2N2C(=O)N(c3ccc(C)cc3)C(=O)[C@]12C	-7	8	-3	0	1.6*	0.055	i
Cc1cc(C)c(S(N)(=O)=O)c(C)c1N(C)S(=O)(=O)c1ccccc1	7	2	-14	0	0	.	.
COc1cc(C)ccc1NC(=O)Cc1csc(NC(=O)Nc2ccccc2OC)n1	7	-3	9	0	1.6*	0.096	i
O=C(C[C@H]1CC[C@H]2[C@@H](COC[C@H](O)CN2Cc2nccs2)O1)NCc1ccccc1F	.	.	.	.	1.6*	0.099[42 µM]	i
O=C(NCC[C@@H]1CC[C@H](NC(=O)C2CC2)[C@H](CO)O1)Nc1ccc(Cl)cc1	.	.	.	.	0	.	.
CCCCCCn1ccc(=N)cc1	13	-5	4	0	.	.	.
Nc1cccc(-c2nc3ccc(C(=O)c4ccccc4)cc3[nH]2)c1	-6	0	10	0	13*	0.031	i	FGF22 TSA DP=0
COc1ccc(CCNC(=O)Cn2nnc(-c3ccc(N(C)C)cc3)n2)cc1OC	2	-7	2	0	.	.	.
CCS(=O)(=O)NCCNc1ccc([N+](=O)[O-])cc1	1	7	11	0	1.5*	-0.069	i
